Assay results reported in ChEMBL document CHEMBL1153919, “Pyrano[2,3-e]isoindol-2-ones, new angelicin heteroanalogues” (Bioorg Med Chem Lett, 2009).
Active and inactive are the calls of the source. The calls are words filed in the database; no cut-off is given here.

Columns and labels:
[1] = tested on: LoVo; test: Phototoxicity against human LoVo cells exposed to irradiation with 2.5 J/cm'2 UVA light prior to 72 hrs drug exposure by MTT assay; format: functional, cell-based; conditions: light or radiation study
In short: (§1)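 Phototoxicity panel: NCTC-2544 keratinocytes, LoVo adenocarcinoma, K562 and Jurkat leukemia cells. Cells with compound received UVA at 2.5 or 3.75 J/cm2. Cell growth was measured by MTT after 72 h of exposure. IC50 is the concentration inhibiting growth by 50%.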

[2] = tested on: LoVo; test: Phototoxicity against human LoVo cells exposed to irradiation with 3.75 J/cm'2 UVA light prior to 72 hrs drug exposure by MTT assay; format: functional, cell-based; conditions: light or radiation study; in short: as §1
[3] = tested on: K562; test: Cytotoxicity against human K562 cells after 72 hrs by MTT assay; format: functional, cell-based; conditions: K562, 72 h
[4] = tested on: K562; test: Phototoxicity against human K562 cells exposed to irradiation with 2.5 J/cm'2 UVA light prior to 72 hrs drug exposure by MTT assay; format: functional, cell-based; conditions: K562, light or radiation study; in short: as §1
[5] = tested on: K562; test: Phototoxicity against human K562 cells exposed to irradiation with 3.75 J/cm'2 UVA light prior to 72 hrs drug exposure by MTT assay; format: functional, cell-based; conditions: K562, light or radiation study; in short: as §1
[6] = tested on: Jurkat; test: Cytotoxicity against human Jurkat cells after 72 hrs by MTT assay; format: functional, cell-based
[7] = tested on: Jurkat; test: Phototoxicity against human Jurkat cells exposed to irradiation with 2.5 J/cm'2 UVA light prior to 72 hrs drug exposure by MTT assay; format: functional, cell-based; conditions: light or radiation study; in short: as §1
[8] = tested on: Jurkat; test: Phototoxicity against human Jurkat cells exposed to irradiation with 3.75 J/cm'2 UVA light prior to 72 hrs drug exposure by MTT assay; format: functional, cell-based; conditions: light or radiation study; in short: as §1
[9] = Cytotoxicity against human NCTC-2544 cells after 72 hrs by MTT assay; format: cell-based; conditions: NCTC-2544, 72 h
[10] = Phototoxicity against human NCTC-2544 cells exposed to irradiation with 2.5 J/cm'2 UVA light prior to 72 hrs drug exposure by MTT assay; format: cell-based; conditions: NCTC-2544, light or radiation study; in short: as §1
[11] = Phototoxicity against human NCTC-2544 cells exposed to irradiation with 3.75 J/cm'2 UVA light prior to 72 hrs drug exposure by MTT assay; format: cell-based; conditions: NCTC-2544, light or radiation study; in short: as §1
[12] = tested on: LoVo; test: Cytotoxicity against human LoVo cells after 72 hrs by MTT assay; format: functional, cell-based
[13] = tested on: Jurkat; test: Cell cycle arrest in 2.5 J/cm'2 UVA light irradiated human Jurkat cells assessed as accumulation at G1 phase at 5 uM after 24 hrs by DNA cytometry; format: functional
In short: (§2)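 Jurkat (T-cell leukemia) cells were UVA-irradiated at 2.5 J/cm2 in the presence of 5 µM compound. DNA content was analysed by flow cytometry 24 h after irradiation. Controls were non-irradiated cells and cells irradiated without compound. A representative experiment is shown, repeated two times.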

[14] = tested on: Jurkat; test: Cell cycle arrest in 2.5 J/cm'2 UVA light irradiated human Jurkat cells assessed as accumulation at G2/M phase at 5 uM after 24 hrs by DNA cytometry; format: functional; in short: as §2
[15] = tested on: Jurkat; test: Cell cycle arrest in 2.5 J/cm'2 UVA light irradiated human Jurkat cells assessed as accumulation at S phase at 5 uM after 24 hrs by DNA cytometry; format: functional; in short: as §2
[16] = tested on: Jurkat; test: Cell cycle arrest in 2.5 J/cm'2 UVA light irradiated human Jurkat cells assessed as accumulation at subG1 phase at 5 uM after 24 hrs by DNA cytometry; format: functional; in short: as §2
[17] = tested on: Jurkat; test: Induction of lipid peroxidation in 2.5 J/cm'2 UVA light irradiated human Jurkat cells at 5 uM by TBARS test; format: functional, cell-based
[18] = tested on: Jurkat; test: Induction of lipid peroxidation in 2.5 J/cm'2 UVA light irradiated human Jurkat cells at 10 uM by TBARS test; format: functional, cell-based
[19] = tested on: Jurkat; test: Induction of lipid peroxidation in 2.5 J/cm'2 UVA light irradiated human Jurkat cells at 20 uM by TBARS test; format: functional, cell-based

| SMILES | IC50 [1] [µM] | IC50 [2] [µM] | IC50 [3] [µM] | IC50 [4] [µM] | IC50 [5] [µM] | IC50 [6] [µM] | IC50 [7] [µM] | IC50 [8] [µM] | IC50 [9] [µM] | IC50 [10] [µM] | IC50 [11] [µM] | IC50 [12] [µM] | Activity [13] [%] | Activity [14] [%] | Activity [15] [%] | Activity [16] [%] | Activity [17] | Activity [18] | Activity [19] |
| --- | --- | --- | --- | --- | --- | --- | --- | --- | --- | --- | --- | --- | --- | --- | --- | --- | --- | --- | --- |
| CCOC(=O)c1c2c(c(C)n1Cc1ccc(C)cc1)-c1oc(=O)c(C(=O)OC)cc1CC2 | > 20 | > 20 | > 20 | > 20 | 16.6 | > 20 | > 20 | 17.8 | > 20 | > 20 | > 20 | > 20 |  |  |  |  |  |  |  |
| CCOC(=O)c1c2c(c(C)n1Cc1ccccc1)-c1oc(=O)c(C(=O)OC)cc1CC2 | 7.7 | 7.3 | > 20 | 6.1 | 2.7 | > 20 | 8.4 | 3.7 | > 20 | 14 | 10 | > 20 | 44.7 | 11.7 | 44.2 | 14.8 | Active | Active | Active |
| CCOC(=O)c1cc2c(oc1=O)-c1c(c(C(=O)OCC)n(Cc3ccccc3)c1C)CC2 | 10.5 | 9.6 | > 20 | 7.5 | 7.3 | > 20 | 8.2 | 7.2 | > 20 | 14.6 | 10.9 | > 20 | 44.7 | 17.7 | 37.6 | 17.2 | Active | Active | Active |
| CCOC(=O)c1cc2c(oc1=O)-c1c(cn(Cc3ccccc3)c1C)CC2 | > 20 | > 20 | > 20 | > 20 | > 20 | > 20 | > 20 | > 20 | > 20 | > 20 | > 20 | > 20 |  |  |  |  |  |  |  |
| CCOC(=O)c1cc2ccc3c(C(=O)OCC)n(C)c(C)c3c2oc1=O | 16.2 | 6.7 | > 20 | > 20 | > 20 | > 20 | > 20 | > 20 | > 20 | > 20 | > 20 | > 20 |  |  |  |  |  |  |  |
| CCOC(=O)c1[nH]c(C)c2c1CCc1cc(C(=O)OCC)c(=O)oc1-2 | > 20 | > 20 | > 20 | > 20 | > 20 | > 20 | > 20 | > 20 | > 20 | > 20 | > 20 | > 20 |  |  |  |  |  |  |  |
| CCOC(=O)c1cc2ccc3c(C(=O)OCC)[nH]c(C)c3c2oc1=O | > 20 | 17.8 | > 20 | > 20 | > 20 | > 20 | > 20 | > 20 | > 20 | > 20 | > 20 | > 20 |  |  |  |  |  |  |  |
| COc1c2occc2cc2ccc(=O)oc12 [METHOXSALEN] |  |  | > 20 |  |  | > 20 |  |  | > 20 | 5.5 |  | > 20 |  |  |  |  |  |  |  |
| Cn1cc2c(c1)-c1oc(=O)ccc1CC2 | > 20 | > 20 | > 20 | > 20 | > 20 | > 20 | > 20 | > 20 | > 20 | > 20 | > 20 | > 20 |  |  |  |  |  |  |  |
| Cn1cc2c(c1)-c1oc(=O)c(C(=O)O)cc1CC2 | > 20 | > 20 | > 20 | > 20 | > 20 | > 20 | > 20 | > 20 | > 20 | > 20 | > 20 | > 20 |  |  |  |  |  |  |  |
| CCOC(=O)c1c2c(c(C)n1Cc1ccc(OC)cc1)-c1oc(=O)c(C(=O)OC)cc1CC2 | > 20 | > 20 | > 20 | > 20 | 12.6 | > 20 | > 20 | 11.8 | > 20 | > 20 | > 20 | > 20 |  |  |  |  |  |  |  |
| CCOC(=O)c1cc2c(oc1=O)-c1c(c(C(=O)OCC)n(Cc3ccc(OC)cc3)c1C)CC2 | > 20 | > 20 | > 20 | > 20 | 14 | > 20 | > 20 | 13.5 | > 20 | > 20 | > 20 | > 20 |  |  |  |  |  |  |  |
| CCOC(=O)c1cc2c(oc1=O)-c1cn(C)cc1CC2 | > 20 | > 20 | > 20 | > 20 | > 20 | > 20 | > 20 | > 20 | > 20 | > 20 | > 20 | > 20 |  |  |  |  |  |  |  |
| CCOC(=O)c1cc2c(oc1=O)-c1cn(Cc3ccccc3)cc1CC2 | > 20 | > 20 | > 20 | > 20 | > 20 | > 20 | > 20 | > 20 | > 20 | > 20 | > 20 | > 20 |  |  |  |  |  |  |  |
| CCOC(=O)c1cc2c(oc1=O)-c1c(c(C(=O)OCC)n(Cc3ccc(C)cc3)c1C)CC2 | > 20 | 15 | > 20 | 13.5 | 9.3 | > 20 | 16.1 | 12.8 | > 20 | > 20 | 17 | > 20 |  |  |  |  |  |  |  |
| O=c1ccc2c(o1)-c1cn(Cc3ccccc3)cc1CC2 | > 20 | > 20 | > 20 | > 20 | > 20 | > 20 | > 20 | > 20 | > 20 | > 20 | > 20 | > 20 |  |  |  |  |  |  |  |
| O=c1ccc2ccc3occc3c2o1 [ANGELICIN] |  |  | > 20 |  |  | > 20 |  |  | > 20 | 4.2 |  | > 20 |  |  |  |  |  |  |  |
| CCOC(=O)c1cc2c(oc1=O)-c1cn(-c3ccccc3)cc1CC2 | > 20 | > 20 | > 20 | > 20 | > 20 | > 20 | > 20 | > 20 | > 20 | > 20 | > 20 | > 20 |  |  |  |  |  |  |  |
| CCOC(=O)c1cc2c(oc1=O)-c1c(c(C(=O)OCC)n(C)c1C)CC2 | > 20 | 11.1 | > 20 | 13.9 | 13.1 | > 20 | 15.4 | 15.2 | > 20 | > 20 | > 20 | > 20 |  |  |  |  |  |  |  |
